Sampled rows, rich in hits. Any-hit rate of the full collection: about 1.9%.
HIV Env fusion: inhibitors of HIV Env-mediated cell fusion | HeLa-JRFL Env/CEM21 cell fusion, luciferase | inhibition, % at 12.3 µM | hit rate 1.1% among 360,000;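 active = mean replicate inhibition score of at least 50 and every replicate individually at or above 50; inconclusive = only one of the two criteria met; inactive = mean below 50 and not all replicates reaching 50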;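 note: 0% = plate neutral controls and 100% = maraviroc near 300 nM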
SR-BI HDL uptake: blocks mouse SR-BI lipid uptake from DiI-HDL; hit rate 0.96% among 320,000; inhibition, % at 12.5 µM; ldlA[mSR-BI] CHO cells, DiI-HDL uptake fluorescence, 3 h; Q61009;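 active = mean replicate inhibition of at least 70% and a set share of replicates each scoring 70 or more; inconclusive = meets just one of the two criteria; inactive = fails both criteria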;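 note: 0% = median of neutral control wells and 100% = median of positive control wells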
Target sequence (Q61009 whole entry, looked up): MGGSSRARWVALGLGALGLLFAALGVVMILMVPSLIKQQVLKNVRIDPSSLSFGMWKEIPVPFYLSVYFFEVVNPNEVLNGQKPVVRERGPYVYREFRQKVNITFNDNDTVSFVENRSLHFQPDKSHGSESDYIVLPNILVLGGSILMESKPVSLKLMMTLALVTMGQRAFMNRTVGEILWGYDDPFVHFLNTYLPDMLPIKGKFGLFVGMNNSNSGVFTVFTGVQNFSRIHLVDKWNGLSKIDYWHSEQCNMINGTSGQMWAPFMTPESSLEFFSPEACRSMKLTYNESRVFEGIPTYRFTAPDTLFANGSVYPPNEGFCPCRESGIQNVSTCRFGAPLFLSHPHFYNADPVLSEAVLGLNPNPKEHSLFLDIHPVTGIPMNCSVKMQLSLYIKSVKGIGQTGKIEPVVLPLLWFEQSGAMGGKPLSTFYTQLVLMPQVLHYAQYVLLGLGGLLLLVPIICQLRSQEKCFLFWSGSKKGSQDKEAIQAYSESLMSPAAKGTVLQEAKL
PglD DTNB: PglD (C. jejuni) enzyme inhibition; purified PglD enzyme, DTNB colorimetric CoA detection; inhibition, % at 12.5 µM; hit rate 0.098% among 360,000; in the data active = inhibition above about 16%, passing the limit was not always enough; inconclusive = no clear call, values can overlap the other calls
SR-BI DiI-HDL act: SR-BI HDL lipid transfer activation; AID 504775; CHO ldlA[mSR-BI] cells, DiI-HDL uptake fluorescence, 3 h; 100 = double the neutral-control signal; hit rate 0.096% among 320,000; activation, % at 12.5 µM;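 active = mean replicate activation of at least 60% and every replicate at or above 60%; inconclusive = mean or all-replicate condition met, but not both; inactive = mean below 60% and not all replicates reaching 60%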;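 note: 0% = median plate neutral-control signal and 100% = twice that signal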
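Test system: SR-BI-overexpressing, LDLR-lacking CHO cells. Measured by: DiI fluorescence, bottom read. Medium: Ham's F12 with 0.5% BSA, HEPES 25 mM, pH 7.4. Timing: 3 h uptake period with compound, 37 °C.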
N-glyco inh: blocks N-linked glycosylation in D54 reporter cells. D54 ERlucT glycosylation luciferase reporter, 24 h; percent of 100 nM tunicamycin response. hit rate 0.23% among 360,000. reporter increase, % at 12.5 µM;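 active = mean luciferase reporter signal, scaled so untreated is 0 and the glycosylation-blocking control 100, at or above a set limit in every replicate; inconclusive = mean reaches the limit but not every replicate does; inactive = mean below the limit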;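 note: luciferase carries N-glycosylation sites so blocking glycosylation raises the light; 0% = median of neutral control wells and 100% = median of 100 nM tunicamycin wells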
Rtt109 Vps75: C. albicans Rtt109 histone acetyltransferase inhibition; inhibition, % at 34.9 µM; hit rate 0.16% among 330,000; Q5AAJ8; purified Rtt109/Vps75, ThioGlo CoA-SH fluorescence, 4 h;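 active = inhibition of at least 50% in every replicate; inconclusive = best replicate reaches 50% inhibition but some replicates fall short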
* marks the source's active call; other numbers are inactive results; ? = inconclusive; . = no result given; ! = a repeat was not active; [ ] = another dose, or the depositor's remark.

SMILES	HIV Env fusion	SR-BI HDL uptake	PglD DTNB	SR-BI DiI-HDL act	N-glyco inh	Rtt109 Vps75
COc1ccccc1NC(=O)N[C@@H]1CC[C@@H](CCn2cc(-c3ccccc3)nn2)O[C@@H]1CO	10[16.7 µM]	.	0	.	.	.
COc1cc(-c2coc3c(C(=O)NCc4ccc(OC)c(OC)c4)cccc23)ccc1O	-5	.	5	.	91*	.
C[C@H](CO)N1C[C@H](C)[C@H](CN(C)C(=O)Nc2ccc(F)cc2)Oc2ncc(C#C[C@@H](C)O)cc2C1=O	-11[16.7 µM]	.	-1	.	.	.
C/C(=N\Nc1ccc([N+](=O)[O-])cc1)c1ccc(N)cc1	.	23	0	-23	-1	-2
Cc1ccc(N2C(=O)CC(N(O)C3CC(=O)N(c4ccc(C)cc4)C3=O)C2=O)cc1 (centres undefined)	-61	1	.	-1	1	5
Cc1cc(C)c(C)c(S(=O)(=O)N2CCC(C(=O)Nc3ccc(S(=O)(=O)N4CCOCC4)cc3)CC2)c1C	57*	-1	1	1	-4	1
COc1ccc(N=C2S/C(=C\c3ccc(OC(C)C(=O)O)c(OC)c3)C(=O)N2CCc2c[nH]c3ccccc23)cc1 (centres undefined)	10	75*	.	-75	0	-1
C[C@H]1CCCCO[C@H](CN(C)CC2CCCCC2)[C@@H](C)CN([C@@H](C)CO)C(=O)c2cc(NC(=O)c3ccccc3)ccc2O1	?	.	0	.	.	.
CN1C(=O)c2cc(NC(=O)NC3CCCC3)ccc2OC[C@H]2O[C@@H](CC(=O)O)CC[C@@H]21	.	.	2	.	.	.
COc1ccccc1N/C(N)=N/c1nc(CSc2ccc(C)cc2)cc(=O)[nH]1	67*	-3	5	3	-3	3
CN(C)C(=O)C[C@@H]1CC[C@H]2[C@@H](COC[C@@H](O)CN2Cc2ccc(C(F)(F)F)cc2)O1	-6[16.7 µM]	.	2	.	.	.
O=S(=O)(Nc1nc2ccccc2nc1Nc1cccc(S(=O)(=O)N2CCCCC2)c1)c1ccccc1	77*	9	3	-9	-8	7
CCCCc1c(-c2ccccc2OC)ncn1Cc1ccc(C)cc1	61*	.	.	.	.	.
C[C@@H]1CN([C@@H](C)CO)C(=O)c2cccc(NC(=O)Nc3ccc4c(c3)OCO4)c2O[C@H]1CN(C)Cc1ccc(Oc2ccccc2)cc1	.	.	-6	.	.	.
O=C(COc1cccc(Cl)c1)Nc1nc(-c2ccc(S(=O)(=O)N3CCOCC3)cc2)cs1	.	88*	-5	-88	-5	8
CCCCSc1nnc(C)c(=O)[nH]1	.	-18	0	18	1	.
O=C(CC12CC3CC(CC(C3)C1)C2)NCc1ccc(F)cc1	-2	83*	4	-83	0	5
CC(C)CC#Cc1ccc2c(c1)O[C@@H](CN(C)C(=O)C1CCCCC1)[C@@H](C)CN([C@H](C)CO)S2(=O)=O	30[16.7 µM]	.	3	.	.	.
C[C@@H]1CN([C@@H](C)CO)C(=O)c2cccc(NS(=O)(=O)c3ccc(F)cc3)c2O[C@@H]1CN(C)Cc1ccc(-c2ccccc2)cc1	75*[16.7 µM]	.	-1	.	.	.
C[C@@H](NC(=O)C[C@H]1CC[C@H]2[C@@H](COC[C@@H](O)CN2C)O1)c1ccccc1	-5[16.7 µM]	.	15	.	.	.
O=C(NCCc1ccccc1)C1CCN(S(=O)(=O)c2cccs2)CC1	.	-16	3	16	-1	-2
O=S(=O)(c1ccc(Cl)cc1)N1CCCN(c2nc3ccc(Cl)cc3s2)CC1	91*	-5	.	5	-2	3
Nc1[nH]nc2nc(N3CCOCC3)nc(-c3ccccc3)c12	67*	-7	7	7	-4	-4
C[C@H](CO)N1C[C@H](C)[C@@H](CN(C)C(=O)Nc2cccc(C(F)(F)F)c2)OCc2ccccc2-c2ccccc2C1=O	58*[16.7 µM]	.	0	.	.	.
C[C@H](CO)N1C[C@H](C)[C@H](CN(C)S(=O)(=O)c2cccc(F)c2)OCc2ccccc2-c2c(n(C)c3ccccc23)C1=O	98*!	.	-1	.	-2	.
SMILES	HIV Env fusion	SR-BI HDL uptake	PglD DTNB	SR-BI DiI-HDL act	N-glyco inh	Rtt109 Vps75
c1ccc(Sc2ncnc3ccccc23)cc1	19	-16	2	16	1	0
C[C@@H]1CN([C@H](C)CO)C(=O)Cc2cc(NC(=O)Cc3cn(C)c4ccccc34)ccc2O[C@H]1CN(C)C(=O)Nc1ccc2c(c1)OCO2	-13[16.7 µM]	.	3	.	.	.
Cn1c(=O)n(C)c2cc([N+](=O)[O-])c(N3CCN(C(=O)c4ccccc4Cl)CC3)cc21	90*	-285	0	?	6	.
COCC(=O)N[C@H]1C=C[C@H](CC(=O)NCc2ccccc2OC)O[C@@H]1CO	-4[16.7 µM]	.	0	.	.	.
O=C(Nc1ccc(F)cc1)c1sccc1SCc1cccc(C(F)(F)F)c1	31	28	-3	-28	-5	-4
C[C@@H]1CN([C@H](C)CO)C(=O)c2cccc(NC(=O)Nc3ccc(C(F)(F)F)cc3)c2O[C@H]1CN(C)Cc1ccc(C(F)(F)F)cc1	59*[16.7 µM]	.	3	.	.	.
O=C(C[C@@H]1CC[C@H]2[C@@H](COC[C@H](O)CN2C(=O)Nc2cccc(F)c2)O1)NCc1ccccc1F	.	.	19*	.	.	.
O=C(Nc1cccc(NC(=O)c2cccc(F)c2)n1)c1cccc(F)c1	-14	87*	-2	-87	0	2
CCCCN(CC)c1nc(-c2ccncc2)nc2ccccc12	64*	29	-7	-29	0	32
C[C@@H]1CN([C@@H](C)CO)C(=O)c2cc(N(C)C)ccc2O[C@H]1CN(C)S(=O)(=O)c1cn(C)cn1	8[16.7 µM]	.	-4	.	.	.
O=C(NC(=S)NNC(=O)c1cc2ccccc2cc1O)c1ccco1	19	146*	.	-146	-1	10
COc1ccc(Cl)cc1NC(=O)CN(C)C(=O)Cc1ccc(-c2ccccc2)cc1	.	33	4	-33	-1	1
O=[N+]([O-])c1cccc(-c2csc(N/N=C/c3cccc(O)c3)n2)c1	-11	101*	.	-101	0	18
COCCn1c(=NC(=O)c2ccc(S(=O)(=O)N3CCc4ccccc4C3)cc2)sc2cc(OC)ccc21	-2	72*	1	-72	-2	-4
COc1ccc(CCCNC(=O)C2(C)Cc3c(-c4ccc(C(N)=O)cc4)ccnc3O2)cc1 (centres undefined)	9	.	4	.	1	.
Cc1ccc(NC(=O)c2cc(S(=O)(=O)N(C)C)ccc2N2CCCC2)cc1F	9	-18	0	18	90*	15
CCN(CC)c1ccc2nc3ccccc3[n+](CC)c2c1	.	-13	-6	13	-6	8
COc1cc(C(=O)NC2CCN(C)CC2)ccc1Nc1ncc2c(n1)N(C1CCCC1)CCC(=O)N2C(C)C	.	-23	-2	23	59*	?
